Experimental data: PMC6424611 (Journal of molecular biology, 2019)
Where no end group is shown, it is not given here. The star is where a group is joined. Biotin = O=C1N[C@H]2[C@H](CS[C@H]2CCCCC(=O)*)N1; TTDS = NCCCOCCOCCOCCCNC(=O)CCC(=O)*

Columns and labels:
ARHGEF11 PDZ = experiment: holdup assay; type: binding, human; conditions: fraction of PDZ depleted; ~4 μM PDZ; biotinylated RSK1_725–735; triplicates
Method in brief: (§1)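 Automated holdup against N-terminally biotinylated (TTDS linker) RSK1 725–735 peptides, unphosphorylated and phosphorylated, in triplicate. PDZome v2 clones were codon-optimized and expressed in E. coli, with soluble lysate adjusted to ~4 μM. BI is the PDZ fraction depleted from the fluid phase.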

GOPC PDZ = GOPC PDZ (Homo sapiens, UniProt Q9HD26); experiment: holdup assay; type: binding; conditions: fraction of PDZ depleted; ~4 μM PDZ; biotinylated RSK1_725–735; triplicates
GRID2IP-2 PDZ = GRID2IP-2 PDZ (Homo sapiens, UniProt A4D2P6); experiment: holdup assay; type: binding; conditions: fraction of PDZ depleted; ~4 μM PDZ; biotinylated RSK1_725–735; triplicates
Chain of GRID2IP-2 PDZ (A4D2P6 279-356 limits assumed): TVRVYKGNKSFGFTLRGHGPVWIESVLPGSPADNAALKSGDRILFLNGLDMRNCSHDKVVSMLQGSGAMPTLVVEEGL
Method in brief: (§2)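 Automated holdup in triplicate measured biotinylated (N-terminal TTDS linker) RSK1 725–735 peptides, unphosphorylated or phosphorylated, against E. coli-expressed PDZome v2 domains. Soluble lysate was adjusted to ~4 μM, giving 255 domains for the unphosphorylated and 252 for the phosphorylated peptide. Binding intensity (BI) is the fraction of PDZ depleted from the fluid phase. BI 0.2 was the high-confidence threshold.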

DFNB31-3 PDZ = experiment: holdup assay; type: binding, human; conditions: ~4 μM PDZ
Method in brief: as §1

GRASP PDZ = experiment: holdup assay; type: binding, human; conditions: ~4 μM PDZ
Method in brief: as §1

NHERF2-2 PDZ = experiment: holdup assay; type: binding, human; conditions: ~4 μM PDZ
Method in brief: as §1

LIMK2 PDZ = experiment: holdup assay; type: binding, human; conditions: ~4 μM PDZ
Method in brief: as §1

SNTB1 PDZ = target: T1, SNTB1 PDZ (Homo sapiens, UniProt Q13884); experiment: holdup assay; type: binding; conditions: ~4 μM PDZ
T1 sequence (Q13884 112-195 limits assumed): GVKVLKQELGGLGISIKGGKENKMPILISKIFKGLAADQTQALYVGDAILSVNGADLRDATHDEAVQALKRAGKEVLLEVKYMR
Method in brief: as §1

SNTG2 PDZ = target: T2, SNTG2 PDZ (Homo sapiens, UniProt Q9NY99); experiment: holdup assay; type: binding; conditions: ~4 μM PDZ
T2 sequence (Q9NY99 73-156 limits assumed): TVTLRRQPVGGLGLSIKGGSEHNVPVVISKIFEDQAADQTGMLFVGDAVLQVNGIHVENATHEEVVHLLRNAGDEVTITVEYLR
Method in brief: as §1

PTPN3 PDZ = experiment: holdup assay; type: binding, human; conditions: ~4 μM PDZ
Method in brief: as §1

DLG4-2 PDZ = experiment: holdup assay; type: binding, human; conditions: ~4 μM PDZ
MAGI2-2 PDZ = MAGI2-2 PDZ (Homo sapiens, UniProt Q86UL8); experiment: holdup assay; type: binding; conditions: ~4 μM PDZ
Chain of MAGI2-2 PDZ (Q86UL8 426-510 limits assumed): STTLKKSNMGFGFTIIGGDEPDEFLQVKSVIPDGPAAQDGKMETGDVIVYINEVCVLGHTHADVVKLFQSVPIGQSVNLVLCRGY
Method in brief: as §1

LAP2 PDZ = experiment: holdup assay; type: binding, human; conditions: ~4 μM PDZ
Method in brief: as §1

MAGI1-2 PDZ = MAGI1-2 PDZ (Homo sapiens, UniProt Q96QZ7); experiment: holdup assay; type: binding; conditions: ~4 μM PDZ
Chain of MAGI1-2 PDZ (Q96QZ7 472-554 limits assumed): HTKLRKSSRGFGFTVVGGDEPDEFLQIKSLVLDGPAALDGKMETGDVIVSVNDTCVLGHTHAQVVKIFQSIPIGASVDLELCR
Method in brief: as §1

PDZD7-3 PDZ = target: T3, PDZD7-3 PDZ (Homo sapiens, UniProt Q9H5P4); experiment: holdup assay; type: binding; conditions: ~4 μM PDZ
T3 sequence (Q9H5P4 862-934 limits assumed): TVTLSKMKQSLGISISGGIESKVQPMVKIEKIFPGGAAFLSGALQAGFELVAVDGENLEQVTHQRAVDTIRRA
Method in brief: as §1

PPP1R9A PDZ = experiment: holdup assay; type: binding, human; conditions: ~4 μM PDZ
Method in brief: as §1

MAGI3-2 PDZ = experiment: holdup assay; type: binding, human; conditions: fraction of PDZ depleted; ~4 μM PDZ; biotinylated RSK1_725–735; triplicates
Method in brief: as §2

SHROOM2 PDZ = experiment: holdup assay; type: binding, human; conditions: ~4 μM PDZ
Method in brief: as §1

SCRIB-3 PDZ = experiment: holdup assay, updated analysis; type: binding, human; conditions: weak partner; automated computational protocol
Method in brief: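 The same triplicate holdup datasets (biotinylated RSK1 725–735, unphosphorylated and phosphorylated, vs ~4 μM PDZome lysates) were re-analysed with an updated automated computational protocol. This gave alternative BI values, reported as supplemental values alongside the conventional analysis.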

PARD3B-1 PDZ = target: T4, PARD3B-1 PDZ (Homo sapiens, UniProt Q8TEW8); experiment: holdup assay; type: binding; conditions: fraction of PDZ depleted; ~4 μM PDZ; biotinylated RSK1_725–735; triplicates
T4 sequence (Q8TEW8 201-289 limits assumed): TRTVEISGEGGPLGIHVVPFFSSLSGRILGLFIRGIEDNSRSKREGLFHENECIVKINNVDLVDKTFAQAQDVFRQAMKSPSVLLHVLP
Method in brief: as §2

GRID2IP-1 PDZ = experiment: holdup assay; type: binding, human; conditions: ~4 μM PDZ
Method in brief: as §1

MAST2 PDZ = target: T5, MAST2 PDZ (Homo sapiens, UniProt Q6P0Q8); experiment: holdup assay; type: binding; conditions: fraction of PDZ depleted; ~4 μM PDZ; biotinylated RSK1_725–735; triplicates
T5 sequence (Q6P0Q8 1104-1192 limits assumed): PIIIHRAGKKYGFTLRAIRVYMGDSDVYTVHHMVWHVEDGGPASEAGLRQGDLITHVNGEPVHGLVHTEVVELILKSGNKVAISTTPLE
Method in brief: as §1

[1] = system: human PDZ domains (PDZome); experiment: holdup assay, PDZome-binding profile; conditions: PDZome profile
Method in brief: as §2

NHERF3-1 PDZ = target: T6, NHERF3-1 PDZ (Homo sapiens, UniProt Q5T2W1); experiment: holdup assay; type: binding; conditions: ~4 μM PDZ
T6 sequence (Q5T2W1 9-90 limits assumed): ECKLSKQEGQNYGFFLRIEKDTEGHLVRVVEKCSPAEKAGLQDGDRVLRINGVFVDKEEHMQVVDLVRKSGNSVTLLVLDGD
Method in brief: as §1

GORASP1 PDZ = experiment: holdup assay; type: binding, human; conditions: ~4 μM PDZ
Method in brief: as §1

HTRA1 PDZ = HTRA1 PDZ (Homo sapiens, UniProt Q92743); experiment: holdup assay; type: binding; conditions: ~4 μM PDZ
Chain of HTRA1 PDZ (Q92743 365-467 limits assumed): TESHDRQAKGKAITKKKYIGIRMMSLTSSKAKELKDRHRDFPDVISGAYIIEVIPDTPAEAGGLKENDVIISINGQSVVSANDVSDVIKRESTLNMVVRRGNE
Method in brief: as §1

PDZRN4-1 PDZ = target: T7, PDZRN4-1 PDZ (Homo sapiens, UniProt Q6ZMN7); experiment: holdup assay; type: binding; conditions: fraction of PDZ depleted; ~4 μM PDZ; biotinylated RSK1_725–735; triplicates
T7 sequence (Q6ZMN7 224-314 limits assumed): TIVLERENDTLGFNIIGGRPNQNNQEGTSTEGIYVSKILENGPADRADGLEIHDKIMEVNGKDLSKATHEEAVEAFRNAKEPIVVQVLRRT
Method in brief: as §2

[2] = fraction of PDZ depleted, biotinylated RSK1_725–735, triplicates
[3] = read-out: KD, estimated, from BI, estimated 17 μM peptide

unphosphorylated RSK1 peptide: C-terminal RSK1 PBM peptide; RSK1_725–735 (holdup, SPR), RSK1_729–735 (direct FP), RSK1_683–735 (competitive FP) ({Biotin-TTDS}-RRVRKLPSTTL)
binding intensity (BI) (ARHGEF11 PDZ): 0.28 ± 0.06 | binding intensity (BI) (GOPC PDZ): 0.63 ± 0.05 | binding intensity (BI) (GRID2IP-2 PDZ): 0.67 ± 0.02 | binding intensity (BI) (DFNB31-3 PDZ; [2]): 0.23 ± 0.04 | Kd (DFNB31-3 PDZ; [3]): 53.8 µM | binding intensity (BI) (GRASP PDZ; [2]): 0.29 ± 0.01 | Kd (GRASP PDZ; [3]): 38.8 µM | binding intensity (BI) (NHERF2-2 PDZ; [2]): 0.20 ± 0.04 | Kd (NHERF2-2 PDZ; [3]): 64.8 µM | binding intensity (BI) (LIMK2 PDZ; [2]): 0.01 ± 0.06 | Kd (LIMK2 PDZ; [3]): > 100 µM | binding intensity (BI) (SNTB1 PDZ; [2]): 0.22 ± 0.04 | Kd (SNTB1 PDZ; [3]): 57.2 µM | binding intensity (BI) (SNTG2 PDZ; [2]): 0.41 ± 0.02 | Kd (SNTG2 PDZ; [3]): 22.1 µM | binding intensity (BI) (PTPN3 PDZ; [2]): 0.05 ± 0.02 | Kd (PTPN3 PDZ; [3]): > 100 µM | binding intensity (BI) (DLG4-2 PDZ; [2]): 0.11 ± 0.03 | Kd (DLG4-2 PDZ; [3]): > 100 µM | binding intensity (BI) (MAGI2-2 PDZ; [2]): 0.42 ± 0.01 | Kd (MAGI2-2 PDZ; [3]): 21.2 µM | binding intensity (BI) (LAP2 PDZ; [2]): −0.02 ± 0.05 | Kd (LAP2 PDZ; [3]): > 100 µM | binding intensity (BI) (MAGI1-2 PDZ; [2]): 0.43 ± 0.02 | Kd (MAGI1-2 PDZ; [3]): 20.3 µM | binding intensity (BI) (PDZD7-3 PDZ; [2]): 0.60 ±0.03 | Kd (PDZD7-3 PDZ; [3]): 9.7 µM | binding intensity (BI) (PPP1R9A PDZ; [2]): 0.00 ± 0.02 | Kd (PPP1R9A PDZ; [3]): > 100 µM | binding intensity (BI) (MAGI3-2 PDZ): 0.28 ± 0.03 | binding intensity (BI) (SHROOM2 PDZ; [2]): 0.00 ± 0.01 | Kd (SHROOM2 PDZ; [3]): > 100 µM | interaction partner by updated analysis (SCRIB-3 PDZ): new interaction partners | binding intensity (BI) (PARD3B-1 PDZ): 0.52 ± 0.05 | binding intensity (BI) (GRID2IP-1 PDZ; [2]): 0.06 ± 0.02 | Kd (GRID2IP-1 PDZ; [3]): > 100 µM | binding intensity (BI) (MAST2 PDZ): 0.74 ± 0.03 | average BI [1]: 0.42 | maximal BI [1]: 0.77 | binding intensity (BI) (NHERF3-1 PDZ; [2]): 0.41 ± 0.01 | Kd (NHERF3-1 PDZ; [3]): 22.1 µM | binding intensity (BI) (GORASP1 PDZ; [2]): 0.01 ± 0.02 | Kd (GORASP1 PDZ; [3]): > 100 µM | binding intensity (BI) (HTRA1 PDZ; [2]): 0.44 ± 0.03 | Kd (HTRA1 PDZ; [3]): 19.4 µM | binding intensity (BI) (PDZRN4-1 PDZ): 0.51 ± 0.02
